Results gathered from unrelated publications.
Compare with care: the assays were run in different laboratories.
Read-out: cell growth or viability

| Structure (SMILES) | cell line | test | conditions | quantity | value |
| --- | --- | --- | --- | --- | --- |
| COc1ccc(-c2cc(=O)c3c(OC)cc(OC)cc3o2)cc1 | HS27 | MTT | 24 h | IC50 | > 200 µM |
| Oc1ccc(Nc2nc(-c3ccc(Cl)cc3)cs2)cc1 | FF2441 | MTS | 72 h | IC50 | > 100 µM |
| C[C@]12CC[C@H](O)CC1=CC[C@@H]1[C@@H]2CC[C@]2(C)C(c3cccnc3)=CC[C@@H]12 | CWR22Rv1 | MTT |  | GI50 | 11.5 µM |
| COc1cc2c(cc1OS(N)(=O)=O)CCN(C(=O)c1cc(OC)c(OC)c(OC)c1)C2 | MDA-MB-231 | WST-1 | 96 h | GI50 | 1.72 µM |
| COc1cc(C)cc2oc(-c3ccccc3Br)cc(=O)c12 | HS27 | MTT | 24 h | IC50 | 130 µM |
| N#CC(C(=O)Nc1cccc(C(F)(F)F)c1)=C1Sc2nc3ccc(S(=O)(=O)N4CCCC4)cc3nc2S1 | MDA-MB-231 | MTT | 50 µM, 24 h | viability | 18.4% |
| Fc1ccc(-c2nc3ccccc3[nH]2)cc1 | MDA-MB-231 | MTT | 48 h | IC50 | > 100 µM |
| COc1cc(C)c(-c2c(C)cc(OC)c3c(=O)cc(-c4cccc(Br)c4)oc23)c2oc(-c3cccc(Br)c3)cc(=O)c12 | HS27 | MTT | 24 h | IC50 | > 200 µM |
| COc1cc(OC)c(CN2CCc3cc(O)c(OC)cc3C2)c(OC)c1 | MDA-MB-231 | WST-1 | 96 h | GI50 | > 100 µM |
| C=CC(=O)N1CCC[C@@H](n2nc(-c3ccc(Oc4ccccc4)cc3)c3c(N)ncnc32)C1 | OCI-Ly3 | ATP luminescence | 72 h | GI50 | 19.3 µM |
| Fc1cccc(Cl)c1-c1nc2ccccc2[nH]1 | MDA-MB-231 | MTT | 48 h | IC50 | 69 µM |
| COc1cc2c(cc1O)CCN(Cc1cccc(NS(C)(=O)=O)c1)C2 | MDA-MB-231 | WST-1 | 96 h | GI50 | > 100 µM |
| Clc1ccc(-c2nc3ccccc3[nH]2)cc1 | MDA-MB-231 | MTT | 48 h | IC50 | > 100 µM |
| COc1cc2c(cc1O)CCN(Cc1cc(OC)c(OC)cc1OC)C2 | MDA-MB-231 | WST-1 | 96 h | GI50 | 4.1 µM |
| C=CCn1c(-c2ccc(Cl)cc2)nc2ccccc21 | MDA-MB-231 | MTT |  | IC50 | 73.1 µM |
| COc1cc2c(cc1OS(N)(=O)=O)CCN(Cc1cccc(NS(C)(=O)=O)c1)C2 | MDA-MB-231 | WST-1 | 96 h | GI50 | > 100 µM |
| Cc1ccc2nc(-c3ccc(Cl)cc3)[nH]c2c1 | MDA-MB-231 | MTT | 48 h | IC50 | 27.1 µM |
| O=C1CCCCC1=C1Sc2nc3ccc(S(=O)(=O)N4CCCC4)cc3nc2S1 | MDA-MB-231 | MTT | 25 µM, 24 h | viability | 23.4% |
| Cc1ccc2nc(-c3ccccc3O)[nH]c2c1 | MDA-MB-231 | MTT | 48 h | IC50 | 31.9 µM |
| COc1cc(OC)c2c(=O)cc(-c3ccccc3)oc2c1-c1c(OC)cc(OC)c2c(=O)cc(-c3ccccc3)oc12 | HS27 | MTT | 24 h | IC50 | > 200 µM |
